# How the values were obtained:
# [1] = test system: Klebsiella aerogenes; test: Minimum inhibitory concentration of compound against Enterobacter aerogenes delta 220; assay type: functional
# [2] = test system: Klebsiella pneumoniae; test: Minimum inhibitory concentration of compound against Klebsiella pneumoniae delta 217; assay type: functional
# [3] = test system: Escherichia coli; test: Antibacterial activity againist Escherichia coli 120 infected NMRI mice after peroral administration; assay type: functional; conditions: po
# Method in brief: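 ED50 in NMRI mice infected intraperitoneally with E. coli 120; compound given orally immediately and 5 h after infection.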
# [4] = test system: Neisseria gonorrhoeae; test: Minimum inhibitory concentration of compound against Neisseria gonorrhoeae AS 7720; assay type: functional
# Method in brief: (§1)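 Agar dilution on Kellogg agar, 10⁶ colony forming units, incubated 20 h at 36 °C in 5% CO₂; MIC is the lowest concentration giving no visible growth.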
# [5] = test system: Proteus mirabilis; test: Minimum inhibitory concentration against Proteus mirabilis delta 89; assay type: functional
# [6] = test system: Salmonella typhimurium; test: Minimum inhibitory concentration of compound against Salmonella Typhimurium delta 119; assay type: functional, Salmonella enterica subsp. enterica serovar Typhimurium; conditions: Salmonella enterica
# [7] = test system: Neisseria gonorrhoeae; test: Minimum inhibitory concentration of compound against Neisseria gonorrhoeae W2; assay type: functional; method in brief: as §1
# [8] = test system: Escherichia coli; test: Minimum inhibitory concentration of compound against Escherichia coli delta 120; assay type: functional
# [9] = test system: Escherichia coli; test: Antibacterial activity againist Escherichia coli 120 infected NMRI mice after subcutaneous administration; assay type: functional; conditions: sc
# Method in brief: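 ED50 in NMRI mice infected intraperitoneally with E. coli 120; compound given subcutaneously immediately and 5 h after infection.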
SMILES,MIC [1],MIC [2],ED50 [3],MIC [4],MIC [5],MIC [6],MIC [7],MIC [8],ED50 [9]
CCCS(=O)(=O)N1N=Cc2cc(Cl)ccc2B1O,25 µg/mL,1.56 µg/mL,14 mg/kg,2 µg/mL,2.5 µg/mL,3.12 µg/mL,2 µg/mL,10 µg/mL,–
Cc1ccc(S(=O)(=O)N2N=Cc3sc(Br)cc3B2O)cc1,25 µg/mL,1.56 µg/mL,~15 mg/kg,0.5 µg/mL,1.56 µg/mL,3.12 µg/mL,2 µg/mL,6.25 µg/mL,–
Cc1ccc2c(c1)C=NN(S(C)(=O)=O)B2O,> 50 µg/mL,6.25 µg/mL,42 mg/kg,> 8 µg/mL,25 µg/mL,12.5 µg/mL,> 8 µg/mL,25 µg/mL,–
Cc1ccc(S(=O)(=O)N2N=Cc3cc(C)sc3B2O)c(Cl)c1,50 µg/mL,3.12 µg/mL,25 mg/kg,1 µg/mL,1.56 µg/mL,6.25 µg/mL,1 µg/mL,50 µg/mL,–
O=S(=O)(c1ccccc1)N1N=Cc2ccc(O)cc2B1O,> 50 µg/mL,50 µg/mL,100 mg/kg,> 8 µg/mL,50 µg/mL,12.5 µg/mL,> 8 µg/mL,50 µg/mL,–
Cc1ccc(S(=O)(=O)N2N=Cc3ccc(Br)cc3B2O)cc1,> 50 µg/mL,6.25 µg/mL,~30 mg/kg,2 µg/mL,12.5 µg/mL,6.25 µg/mL,8 µg/mL,50 µg/mL,–
O=S(=O)(c1ccccc1)N1N=Cc2sc(Br)cc2B1O,12.5 µg/mL,0.78 µg/mL,~20 mg/kg,1 µg/mL,1.56 µg/mL,0.78 µg/mL,2 µg/mL,3.12 µg/mL,–
Cc1ccc(S(=O)(=O)N2N=Cc3c(ccc4ccccc34)B2O)cc1,> 50 µg/mL,25 µg/mL,> 100 mg/kg,2 µg/mL,3.12 µg/mL,> 50 µg/mL,8 µg/mL,> 50 µg/mL,–
Cc1ccc(S(=O)(=O)N2N=Cc3sc(Cl)cc3B2O)cc1,50 µg/mL,2.5 µg/mL,28 mg/kg,1 µg/mL,1.56 µg/mL,5 µg/mL,1 µg/mL,25 µg/mL,–
CS(=O)(=O)N1N=Cc2sccc2B1O,> 50 µg/mL,> 50 µg/mL,113 mg/kg,> 8 µg/mL,> 50 µg/mL,> 50 µg/mL,> 8 µg/mL,> 50 µg/mL,–
Cc1cc2c(s1)C=NN(S(=O)(=O)c1ccccc1C)B2O,50 µg/mL,0.78 µg/mL,50 mg/kg,0.5 µg/mL,1.56 µg/mL,6.25 µg/mL,0.5 µg/mL,25 µg/mL,–
Cc1ccc(S(=O)(=O)N2N=Cc3cc(F)ccc3B2O)cc1,> 50 µg/mL,6.25 µg/mL,~25 mg/kg,2 µg/mL,6.25 µg/mL,6.25 µg/mL,8 µg/mL,25 µg/mL,–
CC(=O)Nc1ccc(S(=O)(=O)N2N=Cc3sc(Br)cc3B2O)c(Cl)c1,25 µg/mL,3.12 µg/mL,208 mg/kg,1 µg/mL,6.25 µg/mL,3.12 µg/mL,1 µg/mL,50 µg/mL,–
CC(=O)Nc1ccc(S(=O)(=O)N2N=Cc3sc(Br)cc3B2O)cc1,25 µg/mL,3.12 µg/mL,55 mg/kg,1 µg/mL,3.12 µg/mL,3.12 µg/mL,1 µg/mL,25 µg/mL,–
Cc1ccc(S(=O)(=O)N2N=Cc3cc(N4CCCC4)ccc3B2O)cc1,> 50 µg/mL,> 50 µg/mL,–,–,> 50 µg/mL,> 50 µg/mL,–,> 50 µg/mL,> 300 mg/kg
Nc1ccc(S(=O)(=O)N2N=Cc3cc(Br)ccc3B2O)cc1,25 µg/mL,1.56 µg/mL,16 mg/kg,1 µg/mL,0.78 µg/mL,3.12 µg/mL,2 µg/mL,10 µg/mL,–

SMILES,MIC [1],MIC [2],ED50 [3],MIC [4],MIC [5],MIC [6],MIC [7],MIC [8],ED50 [9]
Cc1ccc2c(c1)C=NN(S(=O)(=O)c1ccc(N)cc1Cl)B2O,10 µg/mL,0.78 µg/mL,14 mg/kg,1 µg/mL,0.39 µg/mL,3.12 µg/mL,1 µg/mL,10 µg/mL,–
CCCS(=O)(=O)N1N=Cc2c(ccn2C)B1O,> 50 µg/mL,25 µg/mL,> 300 mg/kg,> 8 µg/mL,> 50 µg/mL,> 50 µg/mL,> 8 µg/mL,> 50 µg/mL,–
CCc1cc2c(s1)C=NN(S(=O)(=O)c1ccccc1Cl)B2O,12.5 µg/mL,0.31 µg/mL,49 mg/kg,0.5 µg/mL,0.39 µg/mL,0.78 µg/mL,1 µg/mL,3.12 µg/mL,–
O=S(=O)(c1ccccc1Cl)N1N=Cc2cc(Br)sc2B1O,> 50 µg/mL,> 50 µg/mL,> 300 mg/kg,> 8 µg/mL,> 50 µg/mL,> 50 µg/mL,> 8 µg/mL,> 50 µg/mL,–
Cc1ccc(S(=O)(=O)N2N=Cc3sc(C)cc3B2O)c(Cl)c1,50 µg/mL,1.56 µg/mL,32 mg/kg,0.5 µg/mL,1.56 µg/mL,12.5 µg/mL,1 µg/mL,50 µg/mL,–
CC(=O)Nc1ccc(S(=O)(=O)N2N=Cc3cc(Br)ccc3B2O)c(Cl)c1,50 µg/mL,3.12 µg/mL,83 mg/kg,1 µg/mL,1.56 µg/mL,12.5 µg/mL,2 µg/mL,50 µg/mL,–
Cc1ccc(S(=O)(=O)N2N=Cc3ccc(Cl)cc3B2O)cc1,> 50 µg/mL,12.5 µg/mL,~50 mg/kg,1 µg/mL,25 µg/mL,12.5 µg/mL,> 8 µg/mL,> 50 µg/mL,–
Cc1ccc(S(=O)(=O)N2N=Cc3sc(Br)cc3B2O)c(Cl)c1,50 µg/mL,6.25 µg/mL,39 mg/kg,0.25 µg/mL,3.12 µg/mL,12.5 µg/mL,1 µg/mL,50 µg/mL,–
Cc1ccccc1S(=O)(=O)N1N=Cc2sc(Br)cc2B1O,50 µg/mL,3.12 µg/mL,57 mg/kg,0.5 µg/mL,1.56 µg/mL,6.25 µg/mL,0.5 µg/mL,25 µg/mL,–
Cc1ccc(S(=O)(=O)N2N=Cc3cc(Br)sc3B2O)cc1,> 50 µg/mL,> 50 µg/mL,> 300 mg/kg,> 8 µg/mL,25 µg/mL,> 50 µg/mL,> 8 µg/mL,> 50 µg/mL,–
Cc1cc(C)c(S(=O)(=O)N2N=Cc3sc(Br)cc3B2O)c(C)c1,> 50 µg/mL,25 µg/mL,> 600 mg/kg,1 µg/mL,2.5 µg/mL,> 50 µg/mL,2 µg/mL,> 50 µg/mL,–
CCCS(=O)(=O)N1N=Cc2cc(CC)sc2B1O,5 µg/mL,0.31 µg/mL,4 mg/kg,0.5 µg/mL,1.25 µg/mL,0.31 µg/mL,0.5 µg/mL,2.5 µg/mL,–
Cc1ccc(S(=O)(=O)N2N=Cc3cc4c(cc3B2O)C=NN(S(=O)(=O)c2ccc(C)cc2)B4O)cc1,> 50 µg/mL,> 50 µg/mL,> 300 mg/kg,> 8 µg/mL,50 µg/mL,> 50 µg/mL,> 8 µg/mL,> 50 µg/mL,–
Cc1ccc(S(=O)(=O)N2N=Cc3cc(Cl)ccc3B2O)cc1,> 50 µg/mL,6.25 µg/mL,~20 mg/kg,1 µg/mL,3.12 µg/mL,3.12 µg/mL,2 µg/mL,25 µg/mL,–
CC(C)CS(=O)(=O)N1N=Cc2sc(Br)cc2B1O,12.5 µg/mL,1.56 µg/mL,73 mg/kg,2 µg/mL,6.25 µg/mL,1.56 µg/mL,2 µg/mL,12.5 µg/mL,–

# — ChEMBL document CHEMBL1122708, “Preparation and antibacterial activities of new 1,2,3-diazaborine derivatives and analogues” (1984)
